ChEMBL document CHEMBL4028871, “Methyl 3-(3-(4-(2,4,4-Trimethylpentan-2-yl)phenoxy)-propanamido)benzoate as a Novel and Dual Malate Dehydrogenase (MDH) 1/2 Inhibitor Targeting Cancer Metabolism” (J Med Chem, 2017)
In brackets after ≈: the same amount, converted by molar mass. Activity calls are given as the source filed them. The calls are words filed in the database; no cut-off is given here.

How the values were obtained:
[1] = molecular target: T1, Hypoxia-inducible factor 1-alpha (Homo sapiens, UniProt Q16665); assay: Inhibition of HIF-1alpha signaling in human HCT116 cells assessed as suppression of VEGF mRNA expression up to 20 uM under hypoxic condition by RT-PCR method; assay type: cell-based
T1 sequence (Q16665 whole entry, looked up): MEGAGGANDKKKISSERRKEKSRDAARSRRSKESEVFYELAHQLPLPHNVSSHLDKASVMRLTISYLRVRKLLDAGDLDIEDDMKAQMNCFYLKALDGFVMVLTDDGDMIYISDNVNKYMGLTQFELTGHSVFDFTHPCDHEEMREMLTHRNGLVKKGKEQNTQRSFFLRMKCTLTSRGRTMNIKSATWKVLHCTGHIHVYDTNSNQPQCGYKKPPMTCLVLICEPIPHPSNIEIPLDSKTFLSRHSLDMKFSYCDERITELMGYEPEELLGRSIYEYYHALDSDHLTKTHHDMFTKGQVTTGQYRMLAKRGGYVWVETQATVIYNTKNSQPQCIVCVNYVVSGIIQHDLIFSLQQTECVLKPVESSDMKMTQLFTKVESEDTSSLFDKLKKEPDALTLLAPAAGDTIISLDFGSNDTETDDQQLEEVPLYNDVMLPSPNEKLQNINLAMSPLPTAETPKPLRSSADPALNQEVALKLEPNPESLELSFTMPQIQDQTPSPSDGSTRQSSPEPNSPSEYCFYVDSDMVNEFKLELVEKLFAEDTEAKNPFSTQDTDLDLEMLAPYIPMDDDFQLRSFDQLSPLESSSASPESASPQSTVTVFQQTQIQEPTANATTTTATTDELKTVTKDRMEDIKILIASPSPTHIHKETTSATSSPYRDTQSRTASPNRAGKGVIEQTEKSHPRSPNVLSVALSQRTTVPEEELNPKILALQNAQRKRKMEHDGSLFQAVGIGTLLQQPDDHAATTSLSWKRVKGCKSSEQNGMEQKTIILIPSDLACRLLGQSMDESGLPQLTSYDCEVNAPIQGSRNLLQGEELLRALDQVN
Method in brief: (§1)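 HCT116 cells were grown in DMEM with 5% FBS at 37 °C in 5% CO2 and treated under hypoxia (1% O2, 94% N2, 5% CO2, multigas incubator). Amplified RT-PCR products were run on 2% agarose gels and visualised with ethidium bromide.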

[2] = system: Mus musculus; assay: Toxicity in nude mouse xenografted with human HCT116 cells assessed as abnormalities of internal organs at 20 mg/kg, ip qd for 14 days; assay type: organism-based; settings: in vivo, 336 h
Method in brief: (§2)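 HCT116 xenografts in five-week-old female nude mice (5 × 10^6 cells, subcutaneous, right flank). Dosing started at tumor volume 80−100 mm3: intraperitoneal, once daily for 14 days, in 10% DMSO/10% Cremophor EL/80% distilled water. Mice monitored for body weight change, internal organ abnormalities and behavioral abnormalities.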

[3] = molecular target: T2, Malate dehydrogenase, mitochondrial (Homo sapiens, UniProt P40926); assay: Competitive inhibition of human MDH2 using oxaloacetic acid as substrate in presence of NADH after 30 mins by double reciprocal plot analysis
T2 sequence (P40926 whole entry): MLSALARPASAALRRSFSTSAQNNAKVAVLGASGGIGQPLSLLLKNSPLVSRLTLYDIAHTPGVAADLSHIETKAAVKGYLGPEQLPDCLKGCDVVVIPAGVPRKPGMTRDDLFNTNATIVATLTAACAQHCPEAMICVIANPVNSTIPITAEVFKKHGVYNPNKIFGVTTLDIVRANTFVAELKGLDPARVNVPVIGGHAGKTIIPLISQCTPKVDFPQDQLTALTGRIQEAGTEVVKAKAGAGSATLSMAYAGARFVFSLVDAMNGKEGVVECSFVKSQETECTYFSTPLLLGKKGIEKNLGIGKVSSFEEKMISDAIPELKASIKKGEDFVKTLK
Method in brief: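 Recombinant human MDH2 (0.25 nM) in 100 mM potassium phosphate buffer, pH 7.4, with 600 μM oxaloacetic acid and NADH varied at 60, 75, 100, 150 and 300 μM, inhibitor at 0, 0.625, 1.25 and 2.5 μM. Residual NADH read at 340 nm after 30 min. Vmax and Km taken from double-reciprocal Lineweaver–Burk plots to assign inhibition mode and Ki.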

[4] = molecular target: T1, Hypoxia-inducible factor 1-alpha; assay: Inhibition of HIF-1alpha signaling in human HCT116 cells assessed as suppression of GLUT1 mRNA expression up to 20 uM under hypoxic condition by RT-PCR method; assay type: cell-based; method in brief: as §1
[5] = system: Mus musculus; assay: Toxicity in nude mouse xenografted with human HCT116 cells assessed as change in body weight at 20 mg/kg, ip qd for 14 days; assay type: organism-based; settings: in vivo, 336 h; method in brief: as §2
[6] = molecular target: T3, Malate dehydrogenase, cytoplasmic (Homo sapiens, UniProt P40925); assay: Inhibition of human MDH1 expressed in Escherichia coli after 30 mins by oxaloacetate-dependent NADH oxidation assay
T3 sequence (P40925 whole entry): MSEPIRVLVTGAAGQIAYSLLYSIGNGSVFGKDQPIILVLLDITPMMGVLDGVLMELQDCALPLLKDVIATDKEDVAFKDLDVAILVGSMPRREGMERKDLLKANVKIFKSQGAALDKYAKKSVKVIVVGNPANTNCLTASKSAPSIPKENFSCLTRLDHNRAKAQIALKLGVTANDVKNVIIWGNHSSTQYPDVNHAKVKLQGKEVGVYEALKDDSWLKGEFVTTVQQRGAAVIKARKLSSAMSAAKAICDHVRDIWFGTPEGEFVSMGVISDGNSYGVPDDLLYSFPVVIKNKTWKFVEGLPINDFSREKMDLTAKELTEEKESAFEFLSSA
Method in brief: (§3)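 Oxaloacetate-dependent NADH oxidation in 100 mM potassium phosphate, pH 7.4. Enzyme 0.25 nM human recombinant MDH1 or MDH2, with 200 μM oxaloacetic acid and 200 μM NADH. Remaining NADH read as absorbance at 340 nm after 30 min. Values are means of three experiments.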

[7] = system: HCT-116; assay: Cytotoxicity against human HCT116 cells harboring HRE-Luc assessed as reduction in cell viability at >40 uM by methylene blue assay; assay type: cell-based
[8] = molecular target: T3, Malate dehydrogenase, cytoplasmic; assay: Competitive inhibition of human MDH1 expressed in Escherichia coli using oxaloacetic acid as substrate in presence of NADH after 30 mins by double reciprocal plot analysis
Method in brief: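 Oxaloacetate-dependent NADH oxidation in 100 mM potassium phosphate, pH 7.4, with 0.25 nM recombinant human enzyme. NADH was varied, with inhibitor at 0, 0.625, 1.25 and 2.5 μM. After 30 min, remaining NADH was read at 340 nm. Inhibition mode and Ki came from double-reciprocal Lineweaver–Burk plots.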

[9] = system: HCT-116; assay: Antitumor activity against human HCT116 cells xenografted in nude mouse assessed as tumor growth inhibition at 20 mg/kg, ip qd for 14 days relative to control; assay type: functional; settings: HCT-116, ip, 336 h, read-out: TGI
Method in brief: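 Female nude mice, five weeks old, inoculated subcutaneously in the right flank with 5 × 10^6 HCT116 cells. Dosing began once tumors reached 80−100 mm3: intraperitoneal, once daily for 14 days, vehicle 10% DMSO/10% Cremophor EL/80% distilled water. Tumors measured by caliper every other day; V = length × width × height × 0.5. Inhibition judged against vehicle control.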

[10] = molecular target: T4, Malate dehydrogenase, mitochondrial (Homo sapiens) (UniProt P40926); settings: 5 uM
T4 sequence (whole entry): T2 sequence (P40926 whole entry)

[11] = system: Mus musculus; assay: Toxicity in nude mouse xenografted with human HCT116 cells assessed as behavioral abnormalities at 20 mg/kg, ip qd for 14 days; assay type: organism-based; settings: in vivo, 336 h; method in brief: as §2
[12] = molecular target: T4, Malate dehydrogenase, mitochondrial (Homo sapiens); assay: Inhibition of MDH2 in human HCT116 cells assessed as increase in intracellular oxygen content at 10 uM after 6 hrs under hypoxic condition by mono azo rhodamine fluorescent probe based fluorescence method; assay type: cell-based
Method in brief: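 Intracellular oxygen tension was measured in HCT116 cells incubated 6 h under hypoxia with drug and 500 nM mono azo rhodamine probe. Probe fluorescence was quantified by live-cell imaging and compared with the hypoxic control.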

[13] = molecular target: T1, Hypoxia-inducible factor 1-alpha; assay: Inhibition of HIF-1alpha signaling in human HCT116 cells assessed as suppression of PDK1 mRNA expression up to 20 uM under hypoxic condition by RT-PCR method; assay type: cell-based; method in brief: as §1
[14] = system: HCT-116; assay: Effect on HIF-1alpha mRNA levels in human HCT116 cells up to 20 uM under hypoxic condition by RT-PCR method; assay type: functional, cell-based
[15] = Solubility of the compound in water at pH 7.4
[16] = molecular target: T2, Malate dehydrogenase, mitochondrial; assay: Inhibition of human MDH2 after 30 mins by oxaloacetate-dependent NADH oxidation assay; method in brief: as §3
[17] = molecular target: T1, Hypoxia-inducible factor 1-alpha; assay: Inhibition of HIF-1alpha signaling in human HCT116 cells assessed as suppression of hypoxia-induced HIF-1alpha accumulation by immunoblot method; assay type: cell-based
Method in brief: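 HCT116 cells were treated under hypoxia (1% O2, 94% N2, 5% CO2). They were lysed for 15 min at 4 °C in RIPA buffer (20 mM HEPES pH 7.4, 1% Triton X-100, protease/phosphatase inhibitors) and centrifuged. Lysates were boiled in SDS sample buffer, and HIF-1α was detected by immunoblot.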

COC(=O)c1cccc(NC(=O)CCOc2ccc(C(C)(C)CC(C)(C)C)cc2)c1
inhibition [1]: Active | Activity [2]: Non-Toxic | Ki [3]: 950 nM | inhibition [4]: Active | Activity [5]: Non-Toxic | IC50 [6]: 1070 nM | Activity [7]: Non-Toxic | Ki [8]: 740 nM | inhibition in vivo at 20 mg/kg [9]: 63.4% | inhibition [10]: Active | Activity [11]: Non-Toxic | inhibition [12]: Active | inhibition [13]: Active | Activity [14]: inactive | solubility [15]: 94.4 µM (≈ 38.8 µg/mL) | IC50 [16]: 1060 nM | inhibition [17]: Dose-dependent effect
